# Screening results as filed in PubChem.
# The list is not random: actives were taken first. Their share in the collection is about 1.6%.
# Tb hexokinase: T. brucei hexokinase 1 inhibition. AID 1430. inhibition, % at 10 µM. recombinant TbHK1, G6PDH-coupled NADH A340. actives 0.11% (n = 220,000);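 active = inhibition of 50% or more in the single-dose primary screen; inactive = inhibition below 50%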
# sdo1 growth: compounds rescuing growth of sdo1-depleted yeast, bone marrow failure model | z-score at 10 µM | S. cerevisiae sdo1-depleted JHY4D growth rescue, OD600 30 h; stronger effect = higher value; pdr5 snq2 efflux-pump mutant strain | actives 0.21% (n = 140,000) | AID 817;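 active = z-score above 3 at both the 24 hr and the 30 hr optical density reads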;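 note: z-score against mean and SD of all compound wells on the same plate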
# RBBP9 inhibitor: inhibitors of human serine hydrolase RBBP9; O75884; recombinant RBBP9, FP-Rh probe fluorescence polarization; inhibition, % at 7.94 µM; actives 0.2% (n = 220,000); AID 1515;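 active = inhibition above the campaign mean of all tested compounds plus 3 SD, cut at about 14% in these data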;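 note: plate controls were DMSO wells with RBBP9 for no effect and wells lacking RBBP9 protein for full effect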
#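 Measured by – fluorescence polarization · Test system – RBBP9 protein · Input – 2.5 µM RBBP9 dispensing solution, before mixing · Measure – percent inhibition from mP, scaled between DMSO and no-protein wells · Benchmarks – DMSO-treated enzyme wells and wells lacking RBBP9 · Times – preincubation 30 min plus labeling 45 min at 25 °C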
# Yeast life ext: yeast lifespan extension | S. cerevisiae growth with nicotinamide, OD615; deaD strain in restrictive glucose medium | inhibition of the nicotinamide effect, % at 10 µM | actives 0.68% (n = 130,000) | AID 775;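 active = inhibition above a set limit, placed 3 SD over the median of all compounds, cut at about 26% in these data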;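 note: 0% = nicotinamide-treated wells and 100% = cells grown without nicotinamide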
#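 Assay system: DeaD-strain S. cerevisiae. Medium: CSMM-D glucose medium, restrictive. Reagent: nicotinamide, 1.5 mM, co-present with compound. Compound: 10 µM single point, 0.25% DMSO. Schedule: culture preincubation 4 h, compound exposure 48 h, both 30 °C. Detection: absorbance at 615 nm.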
# NCF1 inh: inhibitors of human p47phox binding | p47phox/p22phox peptide binding, fluorescence polarization, 2 h | AID 1274 | actives 0.53% (n = 220,000) | inhibition, % at 24.7 µM | P14598;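 active = inhibition above about 30%, limit read from the data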;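 note: 0% = p47phox with labelled peptide and 100% = labelled peptide alone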
# Target sequence (P14598 whole entry, looked up): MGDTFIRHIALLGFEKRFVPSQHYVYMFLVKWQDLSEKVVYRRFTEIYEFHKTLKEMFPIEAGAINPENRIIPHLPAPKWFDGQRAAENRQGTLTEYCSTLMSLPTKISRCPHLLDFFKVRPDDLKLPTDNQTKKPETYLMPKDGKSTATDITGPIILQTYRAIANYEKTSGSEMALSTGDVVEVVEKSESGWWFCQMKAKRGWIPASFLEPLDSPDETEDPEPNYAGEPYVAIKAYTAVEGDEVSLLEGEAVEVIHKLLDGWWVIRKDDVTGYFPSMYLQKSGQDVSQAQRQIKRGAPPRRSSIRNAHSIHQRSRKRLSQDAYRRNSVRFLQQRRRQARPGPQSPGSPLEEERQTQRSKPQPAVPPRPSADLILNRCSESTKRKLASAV
# Yeast growth inh: yeast BB579 growth reduction in restrictive medium. S. cerevisiae BB579 growth, OD615, 48 h. actives 0.51% (n = 140,000). inhibition, % at 10 µM;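 active = inhibition above a set limit, 3 SD over the mean compound inhibition, cut at about 44% in these data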
#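 Assay system: S. cerevisiae DeaD strain BB579 yeast. Medium: CSMM-D restrictive synthetic medium containing dextrose (glucose). Times: 4 h cell preincubation, 48 h compound exposure, 30 °C humidified. Signal: OD615 turbidity measurement. Benchmarks: positive control amphotericin B 10 µg/mL.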
# sdo1 rescue conf: SDO1-depleted yeast growth rescue confirmation. shares compounds with sdo1 growth. S. cerevisiae JHY4D (SDO1-depleted) growth rescue, OD600, 30 h; stronger effect = higher value; efflux-deficient strain, SNQ2 and PDR5 mutated. OD recovery (no concentration beside the values). actives 44% (n = 440);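 active = yeast growth recovered at 30 hours, either rising with dose fitted slope above 0.001 or with average optical density gain above 0.07, some results past the limit were not filed as active; inactive = growth falling with dose or no effect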;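 note: gain in OD600 from 0 h to 30 h averaged across all seven doses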
# * hit, by the source's call; nt = no result shown; [ ] = dose if it differs, or a comment.
SMILES,Tb hexokinase,sdo1 growth,RBBP9 inhibitor,Yeast life ext,NCF1 inh,Yeast growth inh,sdo1 rescue conf
Cc1nc(C)c(C(=O)N/N=C/c2cc(Br)ccc2O)s1,-12,nt,1,nt,-26,nt,nt
Oc1ccc(/C=N/NC(=S)Nc2cccnc2)c(O)c1,-27,0.6,2,-4,-13,8,nt
COc1ccccc1-n1c(C)nc2cc(C(=O)O)ccc21,0,0.71,-5,4,39*,-30,nt
CCCN(CCC)Cc1cc(=O)oc2cc3c(cc12)CCC3,-14,nt,-4,nt,-8,nt,nt
Cc1ccc(-c2cc(Cc3ccc(F)cc3)c(=O)[nH]n2)cc1,-3,nt,-5,nt,-9,nt,nt
O=C1[C@@H]2C(c3cccnc3)=NO[C@@H]2C(=O)N1c1ccc2ccccc2c1,44,nt,-2,nt,-10,nt,nt
Cc1ccccc1-n1ncc2c(SCC(=O)N3c4ccccc4CC3C)ncnc21 (stereo not drawn),1,-0.28,-12,-5,-15,-3,nt
Cc1nn(Cc2ccc(Br)cc2)c(C)c1NC(=O)c1nn(C)cc1Cl,-1,15*,-3,-10,-6,6,0.05
Clc1ccc(-n2cccc2CN2CCc3c([nH]c4ccccc34)C2c2ccccn2)nc1 (stereo not drawn),-4,nt,-5,nt,-49,nt,nt
COc1ccc2c(C#N)c3ccccn3c2c1,0,nt,-5,nt,3,nt,nt
Cc1ccc(OCC(=O)Nc2sc3c(c2C#N)CC(C)(C)NC3(C)C)cc1,6,nt,-10,nt,-8,nt,nt
CCOC(=O)C1CCN(C(=O)COC(=O)c2ccc3c(c2)C(=O)N(c2ccc(OCC)cc2)C3=O)CC1,-14,nt,-10,nt,13,nt,nt
O=C(NC1CCCC1)C(c1ccncc1)N(C(=O)c1csnn1)C1CCCC1 (stereo not drawn),3,nt,-7,nt,-1,nt,nt
CN(C)c1nc(N)c([N+](=O)[O-])c(NCC2CCCO2)n1 (stereo not drawn),-58,nt,-5,nt,0,nt,nt
O=C(NN1C(=O)c2ccccc2NC1c1ccccc1OCc1ccccc1)c1ccncc1 (stereo not drawn),-3,-0.18,-1,29*,-10,-41,nt
CCCc1nnc(SCC(=O)N2CCCC2)n1CC1CCCO1 (stereo not drawn),0,3.2*,1,-7,-8,-46,0.053
C#CCOCCOCCOCCNc1nc(N2CCN(C(=O)[C@H](Cc3ccc(O)cc3)n3cc([C@@H](N)C(C)CC)nn3)CC2)nc(N2CCN(C(=O)[C@H](Cc3cc4ccccc4[nH]3)n3cc([C@@H](N)Cc4ccc(O)cc4)nn3)CC2)n1 (stereo partly drawn),11,nt,nt,nt,33*,nt,nt
Cc1ccccc1N1CCN(C(=O)CN2C(=O)c3ccccc3C2=O)CC1,-2,7.4*,-1,-4,-4,-35,0.075*
CCCC(=O)NNc1cc(=O)c2c(=O)n(C)c(=O)n(C)c2[nH]1,-4,-0.07,4,5,-24,-37,nt
CCOC(=O)c1nn(-c2ccccc2)c(=O)cc1SC1CCCCC1,0,nt,-2,nt,-15,nt,nt
CCOC(=O)c1c(NC(=S)Nc2ccc(F)cc2)sc2c1CCC2,-26,-1.1,-1,-2,-18,-45,nt
COc1ccccc1OCC(=O)NNC(=O)c1ccoc1C,-4,5.1*,-8,4,-4,-7,0.034
O=C(O)CN(c1cccc(C(F)(F)F)c1)S(=O)(=O)c1ccccc1,-9,nt,-4,nt,4,nt,nt
COc1cccc(/C=N/NC(=O)CNC(=O)COc2ccccc2)c1O,-11,nt,-12,nt,82*,nt,nt
N#Cc1nc(-c2cccc3ccccc23)oc1NCCN1CCCCC1,-18,11*,-5,-11,-18,-11,0.097*
CCOc1ccc(N(CC(=O)NCc2ccccc2)S(C)(=O)=O)cc1,0,5.5*,-2,-8,4,-8,0.086*
O=C(Oc1c(CN2CCOCC2)cc(Cl)c2cccnc12)c1ccccc1,0,nt,3,nt,-2,nt,nt
COc1ccc(-c2nnc(SCC(=O)Nc3ccccc3OC)o2)cc1,-2,7.5*,7,nt,2,5,0.1*
